Laboratory results from ChEMBL document CHEMBL4715754, “Slowing down fat digestion and absorption by an oxadiazolone inhibitor targeting selectively gastric lipolysis” (2016).

Assays:
[1] = target: T1, Pancreatic triacylglycerol lipase (Sus scrofa) (UniProt P00591); test: Inhibition of porcine pancreatic lipase at 400:1 molar excess compound concentration preincubated for 30 mins at 25 degreeC relative to control
T1 sequence (whole entry): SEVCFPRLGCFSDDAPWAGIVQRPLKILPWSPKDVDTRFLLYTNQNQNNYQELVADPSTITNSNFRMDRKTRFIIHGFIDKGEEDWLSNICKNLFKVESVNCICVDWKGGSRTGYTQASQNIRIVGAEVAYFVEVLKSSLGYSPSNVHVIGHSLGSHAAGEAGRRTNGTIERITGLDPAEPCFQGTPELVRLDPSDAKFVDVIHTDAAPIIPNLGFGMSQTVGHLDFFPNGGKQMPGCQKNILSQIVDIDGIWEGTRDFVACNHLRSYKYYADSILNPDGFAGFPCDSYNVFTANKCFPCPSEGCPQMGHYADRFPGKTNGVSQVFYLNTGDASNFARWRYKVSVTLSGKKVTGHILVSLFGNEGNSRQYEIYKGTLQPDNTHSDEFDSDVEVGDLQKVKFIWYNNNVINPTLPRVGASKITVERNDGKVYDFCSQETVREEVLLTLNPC
How it was run: (§1)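 Pancreatic lipase from human pancreatic juice (54 µg/mL HPL stock) or porcine pancreatic extract (32 µg/mL PPL stock) was held in 10 mM MES pH 7.0, 150 mM NaCl. It was pre-incubated with inhibitor from DMSO stock for 30 min at 25 °C with 4 mM NaTDC at varied molar excess. Residual activity was read by pH-stat on tributyrin at 37 °C, pH 8.0, with 2 mM CaCl₂ and 4 mM NaTDC. x_I50 was taken from residual activity; DMSO-only controls were run.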

[2] = target: T1, Pancreatic triacylglycerol lipase (Sus scrofa); test: Inhibition of porcine pancreatic lipase preincubated for 30 mins at 25 degreeC; how it was run: as §1
[3] = target: T2, Pancreatic triacylglycerol lipase (Homo sapiens) (UniProt P16233); test: Inhibition of human pancreatic lipase preincubated for 30 mins at 25 degreeC; how it was run: as §1
T2 sequence (whole entry): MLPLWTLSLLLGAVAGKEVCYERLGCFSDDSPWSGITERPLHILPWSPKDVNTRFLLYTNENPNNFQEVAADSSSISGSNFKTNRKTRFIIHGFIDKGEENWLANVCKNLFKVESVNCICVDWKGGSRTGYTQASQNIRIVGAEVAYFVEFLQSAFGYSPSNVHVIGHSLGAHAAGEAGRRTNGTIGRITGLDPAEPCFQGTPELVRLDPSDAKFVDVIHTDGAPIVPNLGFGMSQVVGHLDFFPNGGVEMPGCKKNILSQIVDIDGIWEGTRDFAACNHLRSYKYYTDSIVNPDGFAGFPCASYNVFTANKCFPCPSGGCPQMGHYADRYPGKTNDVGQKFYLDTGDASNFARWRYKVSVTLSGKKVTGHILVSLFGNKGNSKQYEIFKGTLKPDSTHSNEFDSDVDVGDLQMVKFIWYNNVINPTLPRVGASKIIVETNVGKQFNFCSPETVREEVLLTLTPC

[4] = target: T3, Gastric triacylglycerol lipase (Canis lupus familiaris) (UniProt P80035); test: Inhibition of recombinant dog gastric lipase preincubated for 1 hr at 25 degreeC
T3 sequence (whole entry): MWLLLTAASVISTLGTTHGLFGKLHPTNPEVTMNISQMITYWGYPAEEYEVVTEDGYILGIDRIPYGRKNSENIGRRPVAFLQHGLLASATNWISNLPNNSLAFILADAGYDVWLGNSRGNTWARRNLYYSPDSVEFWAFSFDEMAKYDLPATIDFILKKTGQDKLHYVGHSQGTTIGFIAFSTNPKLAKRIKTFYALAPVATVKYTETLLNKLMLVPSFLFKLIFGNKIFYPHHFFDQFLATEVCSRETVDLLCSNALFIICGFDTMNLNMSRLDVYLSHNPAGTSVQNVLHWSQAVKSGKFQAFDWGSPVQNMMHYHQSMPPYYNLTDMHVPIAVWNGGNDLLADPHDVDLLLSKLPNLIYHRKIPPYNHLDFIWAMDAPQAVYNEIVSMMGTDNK

[5] = target: T3, Gastric triacylglycerol lipase (Canis lupus familiaris); test: Inhibition of recombinant dog gastric lipase assessed as residual activity by measuring half-inactivation time at 20:1 molar excess compound concentration preincubated for 1 hr at 25 degreeC
How it was run: (§2)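 Enzyme pre-incubated with inhibitor (DMSO stock) at fixed molar excess for 1 h at 25 °C without substrate: hCEH x_I=4 (1 mM NaTDC assay), RLL and DGL x_I=20 with 4 mM NaTDC, GPLRP2 x_I=2 with 2 mM NaTDC. Residual activity sampled at intervals by pH-stat on tributyrin emulsion at 37 °C; t1/2 taken at 50% residual activity. DMSO-only controls; at least triplicate.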

[6] = species: Homo sapiens; test: Inhibition of human pancreatic carboxylesterase assessed as residual activity by measuring half-inactivation time at 4:1 molar excess compound concentration preincubated for 1 hr at 25 degreeC; how it was run: as §2
[7] = target: T4, Gastric triacylglycerol lipase (Rattus norvegicus) (UniProt P04634); test: Inhibition of rat lingual lipase assessed as residual activity by measuring half-inactivation time at 20:1 molar excess compound concentration preincubated for 1 hr at 25 degreeC; how it was run: as §2
T4 sequence (whole entry): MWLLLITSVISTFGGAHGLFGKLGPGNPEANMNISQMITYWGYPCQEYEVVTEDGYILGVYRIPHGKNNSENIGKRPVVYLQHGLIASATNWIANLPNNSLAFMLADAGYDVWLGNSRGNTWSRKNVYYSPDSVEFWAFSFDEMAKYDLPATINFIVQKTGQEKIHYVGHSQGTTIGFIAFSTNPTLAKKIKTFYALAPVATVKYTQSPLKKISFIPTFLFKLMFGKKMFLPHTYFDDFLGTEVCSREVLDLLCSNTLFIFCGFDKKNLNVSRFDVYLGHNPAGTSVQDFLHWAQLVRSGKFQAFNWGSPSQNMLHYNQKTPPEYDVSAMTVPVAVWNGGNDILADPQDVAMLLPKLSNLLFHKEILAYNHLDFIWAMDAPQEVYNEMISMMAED

[8] = system: Rattus norvegicus; test: Inhibition of lipolysis in mesenteric lymph duct-cannulated Wistar rat model assessed as decrease in intestinal lipid absorption at 5.3 mg/kg supplemented with olive oil emulsion and measured after 6 hrs relative to control; format: functional; parameters: scale not given: the % may be the effect or the level left
How it was run: (§3)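 Male Wistar rats (8 weeks, 300-350 g), fat-free diet 24 h, mesenteric lymph duct cannulated under ketamine/xylazine. Given 0.8 mL olive oil emulsion (530 mg fatty acids) premixed with inhibitor at 5.3 mg/kg by mouth, then 0.5 mL water. Lymph collected over 24 h; total fatty acids by GC-FID of methyl esters. 7 rats per group; one-way ANOVA with Fisher's test.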

[9] = system: Rattus norvegicus; test: Inhibition of lipolysis in mesenteric lymph duct-cannulated Wistar rat model assessed as decrease in intestinal lipid absorption at 5.3 mg/kg supplemented with olive oil emulsion and measured after 24 hrs relative to control; format: functional; parameters: scale not given: the % may be the effect or the level left; how it was run: as §3

Row | SMILES | inhibition [1] [%] | XI50 [2] [molar excess] | XI50 [3] [molar excess] | XI50 [4] [molar excess] | T1/2 [5] [s] | T1/2 [6] [s] | T1/2 [7] [s] | Activity [8] [%] | Activity [9] [%]
1 | CCCCCCCCCCC[C@@H](C[C@@H]1OC(=O)[C@H]1CCCCCC)OC(=O)[C@@H](CC(C)C)NC=O | 93.1 | 1.35 | 11.1 | 5.6 | 35.4 | 31.2 | 23.4 | -37.4 | -70.9
2 | O=c1oc(OCCOCc2ccccc2)nn1-c1cccc(Oc2ccccc2)c1 | 13.2 | > 400 | > 400 | 0.5 | 101 | 78.6 | 297 | -9.1 | -24
